In experiment [1] the target is MAP kinase-activated protein kinase 2 (Homo sapiens) (UniProt P49137). In words: Inhibition of MAPKAPK2 at 10 uM by HTRF assay relative to control. In outline:
(§1)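 HTRF kinase assay, one panel of kinases. Inhibitor stock 50 µM in 100% DMSO; tested at 10 µM. ATP and substrate at final levels near Km. Final buffer: 50 mM Hepes/NaOH pH 7.4, 40 µM Na3VO4, 0.005% Tween-20, 1 mM DTT, MnCl2 or MgCl2 at kinase-dependent levels. Started by adding ATP/substrate. Reaction run at room temperature, time varied by kinase. Detection mix in 50 mM Hepes pH 7.4, 0.1% BSA, 150 mM KF, incubated ≥1 h at room temperature. Activity expressed as % of uninhibited control; n=2.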
On the technique in general: In TR-FRET formats the signal depends on donor and acceptor labels being close together.

In experiment [2] the target is Focal adhesion kinase 1 (Homo sapiens) (UniProt Q05397). In words: Inhibition of FAK at 10 uM by HTRF assay relative to control. The essentials:
as §1

Experiment [3] has as its target T1, Tyrosine-protein kinase ZAP-70 (Homo sapiens) (UniProt P43403).
T1 sequence (whole entry): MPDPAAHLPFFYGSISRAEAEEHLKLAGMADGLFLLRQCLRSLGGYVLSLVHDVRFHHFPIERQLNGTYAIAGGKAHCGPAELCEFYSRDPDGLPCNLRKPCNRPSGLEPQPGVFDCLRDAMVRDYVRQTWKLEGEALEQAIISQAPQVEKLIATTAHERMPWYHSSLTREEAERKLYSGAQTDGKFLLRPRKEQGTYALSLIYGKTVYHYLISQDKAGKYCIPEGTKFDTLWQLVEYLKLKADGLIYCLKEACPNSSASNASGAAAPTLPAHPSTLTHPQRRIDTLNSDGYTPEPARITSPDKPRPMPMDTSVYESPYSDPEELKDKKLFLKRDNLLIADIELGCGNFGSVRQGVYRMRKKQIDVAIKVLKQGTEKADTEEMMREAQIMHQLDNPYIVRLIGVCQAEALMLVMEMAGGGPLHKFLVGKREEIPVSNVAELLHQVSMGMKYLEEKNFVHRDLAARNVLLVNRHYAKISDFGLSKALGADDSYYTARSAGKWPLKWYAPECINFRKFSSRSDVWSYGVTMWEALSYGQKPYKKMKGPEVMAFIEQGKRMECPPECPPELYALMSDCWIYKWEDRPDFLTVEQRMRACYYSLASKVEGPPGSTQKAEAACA
In words: Inhibition of ZAP70 at 10 uM by HTRF assay relative to control. The essentials: as §1

The nature of experiment [4]: Inhibition of PKA at 10 uM by HTRF assay relative to control. The essentials: as §1
Experiment [5] deals with Tyrosine-protein kinase ABL1 (Homo sapiens) (UniProt P00519). As to the kind of experiment: Inhibition of Abl at 10 uM by HTRF assay relative to control. The essentials: as §1
Experiment [6] deals with Calcium/calmodulin-dependent protein kinase type II subunit alpha (Homo sapiens) (UniProt Q9UQM7). As to the kind of experiment: Inhibition of CaMK2alpha at 10 uM by HTRF assay relative to control. The essentials: as §1
Experiment [7] addresses Insulin-like growth factor 1 receptor (Homo sapiens) (UniProt P08069). As to the kind of experiment: Inhibition of IGF1R at 10 uM by HTRF assay relative to control. In outline: as §1
Experiment [8] has as its target 3-phosphoinositide-dependent protein kinase 1 (Homo sapiens) (UniProt O15530). In words: Inhibition of PDK1 at 10 uM by HTRF assay relative to control.
For experiment [9], the target named is Ribosomal protein S6 kinase alpha-3 (Homo sapiens) (UniProt P51812). As to the kind of experiment: Inhibition of RSK2 at 10 uM by HTRF assay relative to control. The essentials: as §1
The target in experiment [10] is Platelet-derived growth factor receptor beta (Homo sapiens) (UniProt P09619). As to the kind of experiment: Inhibition of PDGFRbeta at 10 uM by HTRF assay relative to control. The essentials:
as §1

Experiment [11] deals with Mitogen-activated protein kinase 9 (Homo sapiens) (UniProt P45984). As to the kind of experiment: Inhibition of JNK2 at 10 uM by HTRF assay relative to control. The essentials: as §1
The target of experiment [12] is Fibroblast growth factor receptor 1 (Homo sapiens) (UniProt P11362). As to the kind of experiment: Inhibition of FGFR1 at 10 uM by HTRF assay relative to control. The essentials:
as §1

Experiment [13] has as its target T2, Mitogen-activated protein kinase 12 (Homo sapiens) (UniProt P53778).
T2 sequence (whole entry): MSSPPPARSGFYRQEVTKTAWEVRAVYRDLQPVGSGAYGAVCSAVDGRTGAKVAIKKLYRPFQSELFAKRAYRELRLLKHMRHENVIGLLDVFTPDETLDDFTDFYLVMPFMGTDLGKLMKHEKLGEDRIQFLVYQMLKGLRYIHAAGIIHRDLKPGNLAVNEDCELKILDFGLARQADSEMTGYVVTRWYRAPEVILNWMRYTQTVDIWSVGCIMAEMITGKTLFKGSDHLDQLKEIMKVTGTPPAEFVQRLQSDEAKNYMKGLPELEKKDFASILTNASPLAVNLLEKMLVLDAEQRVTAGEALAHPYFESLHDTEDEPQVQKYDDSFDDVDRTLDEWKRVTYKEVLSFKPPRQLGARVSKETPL
As to the kind of experiment: Inhibition of p38-gamma at 10 uM by HTRF assay relative to control. In outline:
as §1

The target in experiment [14] is Protein-tyrosine kinase 6 (Homo sapiens) (UniProt Q13882). As to the kind of experiment: Inhibition of Brk at 10 uM by HTRF assay relative to control. In outline:
as §1

Experiment [15] addresses Mitogen-activated protein kinase 1 (Homo sapiens) (UniProt P28482). In words: Inhibition of ERK2 at 10 uM by HTRF assay relative to control. The essentials: as §1
Experiment [16] in a line: Inhibition of AMPKalpha at 10 uM by HTRF assay relative to control. In outline:
as §1

The target in experiment [17] is RAC-alpha serine/threonine-protein kinase (Homo sapiens) (UniProt P31749). In words: Inhibition of AKT1/PKBalpha at 10 uM by HTRF assay relative to control. In outline:
as §1

Experiment [18] in a line: Inhibition of IRK at 10 uM by HTRF assay relative to control. In outline:
as §1

Structures are written as SMILES.

Chain of Insulin-like growth factor 1 receptor (Homo sapiens) (P08069 31-736 limits assumed): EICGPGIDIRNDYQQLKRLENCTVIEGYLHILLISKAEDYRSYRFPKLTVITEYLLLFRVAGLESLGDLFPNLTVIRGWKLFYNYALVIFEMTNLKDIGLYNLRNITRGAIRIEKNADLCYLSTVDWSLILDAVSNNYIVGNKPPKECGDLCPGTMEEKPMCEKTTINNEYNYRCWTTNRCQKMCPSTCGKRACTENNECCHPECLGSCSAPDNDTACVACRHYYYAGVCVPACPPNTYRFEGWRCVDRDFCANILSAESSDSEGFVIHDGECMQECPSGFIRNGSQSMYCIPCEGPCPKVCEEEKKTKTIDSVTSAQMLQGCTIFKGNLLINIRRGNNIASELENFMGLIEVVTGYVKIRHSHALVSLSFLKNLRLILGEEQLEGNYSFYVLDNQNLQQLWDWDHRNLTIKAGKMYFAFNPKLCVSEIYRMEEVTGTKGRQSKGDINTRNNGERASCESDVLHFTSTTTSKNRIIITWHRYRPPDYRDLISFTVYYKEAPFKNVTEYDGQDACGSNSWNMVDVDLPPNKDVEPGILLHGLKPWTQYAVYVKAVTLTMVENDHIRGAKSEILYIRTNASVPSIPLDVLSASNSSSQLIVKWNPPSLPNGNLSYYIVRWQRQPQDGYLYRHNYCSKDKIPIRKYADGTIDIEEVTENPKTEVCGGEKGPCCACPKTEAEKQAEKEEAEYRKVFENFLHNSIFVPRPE
Chain of Insulin-like growth factor 1 receptor (Homo sapiens) (P08069 741-1367 limits assumed): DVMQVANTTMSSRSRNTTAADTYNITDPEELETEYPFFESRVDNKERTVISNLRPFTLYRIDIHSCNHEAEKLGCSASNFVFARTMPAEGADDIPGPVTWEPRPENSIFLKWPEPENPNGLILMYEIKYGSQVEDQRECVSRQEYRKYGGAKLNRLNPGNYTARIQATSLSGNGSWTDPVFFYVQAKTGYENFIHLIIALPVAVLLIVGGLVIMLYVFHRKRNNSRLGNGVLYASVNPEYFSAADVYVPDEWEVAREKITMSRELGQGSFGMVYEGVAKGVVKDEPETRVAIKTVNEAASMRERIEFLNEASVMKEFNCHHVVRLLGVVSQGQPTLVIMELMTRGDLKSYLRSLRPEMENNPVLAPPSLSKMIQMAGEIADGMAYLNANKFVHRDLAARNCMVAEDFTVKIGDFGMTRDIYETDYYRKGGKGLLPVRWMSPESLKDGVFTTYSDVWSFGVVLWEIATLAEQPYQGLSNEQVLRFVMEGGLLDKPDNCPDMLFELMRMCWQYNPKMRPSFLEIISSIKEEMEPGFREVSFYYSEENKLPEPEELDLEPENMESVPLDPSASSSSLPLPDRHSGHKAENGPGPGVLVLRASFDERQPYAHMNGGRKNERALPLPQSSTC
Chain of Mitogen-activated protein kinase 1 (Homo sapiens) (P28482 whole entry): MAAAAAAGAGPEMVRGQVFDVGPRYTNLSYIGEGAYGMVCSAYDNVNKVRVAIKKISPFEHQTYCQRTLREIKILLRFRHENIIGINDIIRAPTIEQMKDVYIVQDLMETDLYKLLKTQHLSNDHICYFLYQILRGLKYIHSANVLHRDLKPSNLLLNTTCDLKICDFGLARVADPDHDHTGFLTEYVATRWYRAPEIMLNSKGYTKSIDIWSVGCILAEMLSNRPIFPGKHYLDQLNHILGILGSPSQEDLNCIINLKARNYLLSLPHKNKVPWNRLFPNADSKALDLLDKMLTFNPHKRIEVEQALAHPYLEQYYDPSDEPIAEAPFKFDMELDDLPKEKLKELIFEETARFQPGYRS
Chain of 3-phosphoinositide-dependent protein kinase 1 (Homo sapiens) (O15530 whole entry, looked up): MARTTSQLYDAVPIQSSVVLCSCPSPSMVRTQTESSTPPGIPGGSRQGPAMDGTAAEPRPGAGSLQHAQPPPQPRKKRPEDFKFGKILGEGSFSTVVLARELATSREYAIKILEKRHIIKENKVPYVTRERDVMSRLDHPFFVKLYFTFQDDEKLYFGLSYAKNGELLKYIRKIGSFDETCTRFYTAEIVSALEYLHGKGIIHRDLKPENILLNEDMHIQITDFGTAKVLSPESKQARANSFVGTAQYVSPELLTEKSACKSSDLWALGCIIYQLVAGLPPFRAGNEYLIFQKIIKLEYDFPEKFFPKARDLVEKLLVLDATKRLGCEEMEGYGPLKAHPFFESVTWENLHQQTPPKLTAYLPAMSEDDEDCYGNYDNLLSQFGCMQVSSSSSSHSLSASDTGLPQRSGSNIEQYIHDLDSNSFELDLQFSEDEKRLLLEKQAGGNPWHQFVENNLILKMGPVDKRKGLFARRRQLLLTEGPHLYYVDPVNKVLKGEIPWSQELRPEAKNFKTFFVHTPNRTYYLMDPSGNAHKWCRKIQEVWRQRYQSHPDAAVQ
Chain of Mitogen-activated protein kinase 9 (Homo sapiens) (P45984 whole entry, looked up): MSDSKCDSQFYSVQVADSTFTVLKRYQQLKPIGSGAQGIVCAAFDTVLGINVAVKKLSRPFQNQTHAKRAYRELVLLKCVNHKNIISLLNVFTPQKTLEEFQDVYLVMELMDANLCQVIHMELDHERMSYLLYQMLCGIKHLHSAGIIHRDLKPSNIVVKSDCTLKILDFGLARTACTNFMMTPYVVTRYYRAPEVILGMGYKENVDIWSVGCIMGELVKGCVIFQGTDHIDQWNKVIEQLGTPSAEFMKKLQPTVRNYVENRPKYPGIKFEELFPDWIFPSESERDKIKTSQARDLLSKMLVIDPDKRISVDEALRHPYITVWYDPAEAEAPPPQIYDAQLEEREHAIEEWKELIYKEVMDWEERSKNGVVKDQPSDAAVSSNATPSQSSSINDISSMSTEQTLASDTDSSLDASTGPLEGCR
Chain of Platelet-derived growth factor receptor beta (Homo sapiens) (P09619 whole entry): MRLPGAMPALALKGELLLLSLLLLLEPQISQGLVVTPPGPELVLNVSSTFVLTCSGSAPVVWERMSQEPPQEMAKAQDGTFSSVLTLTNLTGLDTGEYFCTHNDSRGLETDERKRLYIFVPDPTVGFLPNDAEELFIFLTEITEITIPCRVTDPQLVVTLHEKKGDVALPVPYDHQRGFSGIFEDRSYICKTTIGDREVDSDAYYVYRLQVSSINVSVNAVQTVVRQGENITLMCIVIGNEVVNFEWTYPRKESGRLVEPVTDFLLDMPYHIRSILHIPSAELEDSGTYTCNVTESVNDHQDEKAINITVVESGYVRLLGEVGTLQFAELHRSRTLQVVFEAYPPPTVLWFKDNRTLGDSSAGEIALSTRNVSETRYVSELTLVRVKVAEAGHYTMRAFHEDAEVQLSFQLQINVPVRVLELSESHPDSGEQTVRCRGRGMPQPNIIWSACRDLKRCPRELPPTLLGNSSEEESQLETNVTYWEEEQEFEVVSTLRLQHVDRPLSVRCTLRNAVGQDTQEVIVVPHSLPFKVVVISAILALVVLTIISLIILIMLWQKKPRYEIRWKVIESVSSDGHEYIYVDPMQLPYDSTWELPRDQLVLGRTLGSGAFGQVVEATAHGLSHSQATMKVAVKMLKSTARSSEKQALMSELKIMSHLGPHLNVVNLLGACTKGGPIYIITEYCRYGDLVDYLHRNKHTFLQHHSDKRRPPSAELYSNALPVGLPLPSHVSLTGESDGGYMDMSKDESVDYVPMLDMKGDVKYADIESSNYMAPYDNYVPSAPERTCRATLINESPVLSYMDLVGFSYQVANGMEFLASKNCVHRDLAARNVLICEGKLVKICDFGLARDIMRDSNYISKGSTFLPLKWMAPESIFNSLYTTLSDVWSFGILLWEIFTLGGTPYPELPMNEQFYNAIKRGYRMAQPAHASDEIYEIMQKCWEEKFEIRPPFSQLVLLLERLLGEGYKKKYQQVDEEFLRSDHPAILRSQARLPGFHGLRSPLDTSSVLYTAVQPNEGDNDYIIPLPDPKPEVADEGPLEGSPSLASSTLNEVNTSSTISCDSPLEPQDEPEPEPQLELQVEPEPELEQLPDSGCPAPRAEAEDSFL
Chain of Focal adhesion kinase 1 (Homo sapiens) (Q05397 2-1052 limits assumed): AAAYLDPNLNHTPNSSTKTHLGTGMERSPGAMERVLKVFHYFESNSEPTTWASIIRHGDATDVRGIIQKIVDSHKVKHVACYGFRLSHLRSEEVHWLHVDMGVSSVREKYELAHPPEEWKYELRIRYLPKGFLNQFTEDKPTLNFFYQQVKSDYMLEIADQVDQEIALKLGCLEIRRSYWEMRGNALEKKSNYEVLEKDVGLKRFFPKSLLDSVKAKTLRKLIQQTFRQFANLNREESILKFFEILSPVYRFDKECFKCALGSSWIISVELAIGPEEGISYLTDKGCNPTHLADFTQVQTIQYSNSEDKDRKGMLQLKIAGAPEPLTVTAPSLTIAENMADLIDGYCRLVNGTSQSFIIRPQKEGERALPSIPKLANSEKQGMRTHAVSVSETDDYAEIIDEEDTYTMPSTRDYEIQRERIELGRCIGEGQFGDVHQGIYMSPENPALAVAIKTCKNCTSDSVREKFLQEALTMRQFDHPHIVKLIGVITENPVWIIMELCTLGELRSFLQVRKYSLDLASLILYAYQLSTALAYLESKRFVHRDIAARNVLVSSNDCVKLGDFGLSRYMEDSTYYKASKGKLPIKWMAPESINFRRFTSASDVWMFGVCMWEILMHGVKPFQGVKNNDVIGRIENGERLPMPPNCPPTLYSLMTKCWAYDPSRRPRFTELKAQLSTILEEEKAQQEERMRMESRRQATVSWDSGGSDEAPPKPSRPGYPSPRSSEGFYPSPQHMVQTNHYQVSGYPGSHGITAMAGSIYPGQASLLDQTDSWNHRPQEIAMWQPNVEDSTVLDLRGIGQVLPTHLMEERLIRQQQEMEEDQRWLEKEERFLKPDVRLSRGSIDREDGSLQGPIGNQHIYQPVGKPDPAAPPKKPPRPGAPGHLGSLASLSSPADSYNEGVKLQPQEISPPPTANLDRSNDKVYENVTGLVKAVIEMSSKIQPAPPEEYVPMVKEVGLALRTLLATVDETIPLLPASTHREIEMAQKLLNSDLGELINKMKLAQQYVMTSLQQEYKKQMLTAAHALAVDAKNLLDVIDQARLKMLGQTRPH

For orientation: inhibition means the percentage by which the read-out fell short of the control. In the case of `Cc1cccc(Nc2cc(Nc3cccc(C(=O)N(CC(C)O)CC(C)O)c3)ncn2)c1` (stereo not given), the inhibition in experiment [1] amounted to 0%; in [2], 20%; in experiment [3] it was 6%; in experiment [4], 0%; in experiment [5], 75%; in [6] it was 0%. Moreover, the inhibition is 0% in [7]; 2% in experiment [8]; 0% in [9]; 32% in experiment [10]; 8% in experiment [11]; 59% in experiment [12]. The inhibition in experiment [13] is 0%; in experiment [14] it was 23%; in experiment [15], 0%; in experiment [16] it was 6%; in [17] it was 2%; in [18] it was 0%.
On to `Nc1nc(Nc2ccccc2)cc(N2CCC(C(=O)NCCc3ccccn3)CC2)n1`, for which the inhibition is 0% in experiment [1]; 1% in experiment [2]; 0% in experiment [3]; 6% in experiment [4]; 0% in [5]; 0% in experiment [6]. The inhibition in experiment [7] was 0%; in experiment [8], 0%; in experiment [9], 0%; in experiment [10], 0%; in experiment [11] it was 1%; in experiment [12] it was 0%. The inhibition in [13] amounted to 6%; in experiment [14], 10%; in experiment [15], 1%; in experiment [16] it was 0%; in experiment [17] it was 0%; in [18] it was 0%.
For `Cc1cccc(N(C)c2cc(Nc3cccc(C(=O)NCCCn4ccnc4)c3)ncn2)c1`, the inhibition in [1] stood at 0%; in [2], 15%; in [3], 4%; in [4], 0%; in experiment [5], 71%; in [6] it was 0%. Moreover, the inhibition stood at 0% in [7]; 0% in experiment [8]; 0% in experiment [9]; 37% in [10]; 22% in experiment [11]; 5% in experiment [12]. The inhibition in experiment [13] came to 2%; in experiment [14] it was 12%; in [15], 4%; in [16], 5%; in experiment [17] it was 0%; in experiment [18], 0%.
With `CN(C)CC(C)(C)CNC(=O)c1cccc(Nc2nccc(Nc3ccc4ncsc4c3)n2)c1`, the inhibition stood at 0% in experiment [1]; 97% in [2]; 18% in experiment [3]; 12% in [4]; 96% in experiment [5]; 34% in [6]. For the same compound, the inhibition is 95% in [7]; 0% in experiment [8]; 17% in experiment [9]; 99% in [10]; 88% in [11]; 86% in experiment [12]. For the same compound, the inhibition in experiment [13] turned out to be 9%; in experiment [14], 97%; in experiment [15], 13%; in [16], 72%; in experiment [17], 0%; in experiment [18], 87%.
Take `Cc1cccc(Oc2ccnc(N3CCC[C@H]3C(=O)NCc3cccnc3)n2)c1`: the inhibition was 0% in experiment [1]; 0% in experiment [2]; 6% in experiment [3]; 0% in experiment [4]; 7% in experiment [5]; 0% in experiment [6]. Moreover, the inhibition in experiment [7] was 0%; in [8], 0%; in experiment [9], 0%; in experiment [10], 11%; in experiment [11], 4%; in experiment [12] it was 0%. Moreover, the inhibition in experiment [13], in experiment [14], in experiment [15], in [16], in experiment [17] and in experiment [18] was 0% throughout.
On to `O=C(NCc1ccncc1)c1cccc(Nc2cc(Nc3cccc(Br)c3)ncn2)c1`, for which the inhibition was determined as 0% in experiment [1]; 12% in experiment [2]; 9% in experiment [3]; 0% in experiment [4]; 31% in experiment [5]; 0% in experiment [6]. Also, the inhibition in experiment [7] worked out at 5%; in experiment [8], 4%; in experiment [9], 5%; in experiment [10], 26%; in [11], 38%; in experiment [12], 0%. The inhibition in experiment [13] worked out at 0%; in experiment [14], 10%; in experiment [15] it was 0%; in experiment [16], 11%; in experiment [17] it was 0%; in experiment [18] it was 0%.
In the case of `Cc1cccc(N(C)c2cc(Nc3cccc(C(=O)NCc4ccncc4)c3)ncn2)c1`, the inhibition in experiment [1] was 0%; in [2], 20%; in experiment [3] it was 6%; in experiment [4] it was 0%; in experiment [5], 53%; in experiment [6], 0%. Besides, the inhibition in experiment [7] was found to be 0%; in experiment [8] it was 0%; in experiment [9], 3%; in experiment [10], 33%; in [11] it was 21%; in experiment [12], 0%. Besides, the inhibition was found to be 3% in [13]; 0% in [14]; 6% in experiment [15]; 0% in [16]; 0% in experiment [17]; 0% in experiment [18].
In the case of `Nc1nc(Nc2ccc3ncsc3c2)cc(N2CCC[C@H]2C(=O)NCCc2cccc(I)c2)n1`, the inhibition worked out at 3% in experiment [1]; 4% in [2]; 2% in experiment [3]; 1% in experiment [4]; 7% in experiment [5]; 0% in experiment [6]. Besides, the inhibition was determined as 0% in [7]; 7% in experiment [8]; 0% in experiment [9]; 14% in experiment [10]; 5% in experiment [11]; 13% in experiment [12]. Also, the inhibition in experiment [13] amounted to 2%; in experiment [14], 0%; in experiment [15], 0%; in experiment [16] it was 6%; in experiment [17], 0%; in experiment [18], 0%.
As for `Cc1cccc(Nc2nccc(Nc3cccc(C(=O)N(C)CCc4ccccn4)c3)n2)c1`, the inhibition was 0% in experiment [1]; 99% in experiment [2]; 23% in experiment [3]; 0% in experiment [4]; 38% in experiment [5]; 0% in [6]. Further, the inhibition in experiment [7] amounted to 87%; in experiment [8] it was 8%; in experiment [9], 57%; in experiment [10], 93%; in experiment [11], 37%; in [12], 82%. The inhibition in [13] was determined as 2%; in experiment [14], 36%; in experiment [15] it was 0%; in experiment [16], 17%; in experiment [17] it was 0%; in [18], 66%.
As to `CC(=O)N1CCN(C(=O)c2cccc(Nc3cc(N(C)c4cccc(C)c4)ncn3)c2)CC1`, the inhibition in experiment [1] stood at 0%; in experiment [2], 17%; in [3], 9%; in [4], 0%; in experiment [5], 47%; in [6] it was 0%. The inhibition was 0% in experiment [7]; 0% in [8]; 14% in [9]; 42% in experiment [10]; 7% in [11]; 21% in experiment [12]. In addition, the inhibition stood at 3% in experiment [13]; 1% in experiment [14]; 0% in experiment [15]; 0% in experiment [16]; 0% in experiment [17]; 0% in experiment [18].

These data come from ChEMBL document CHEMBL1150387, “Development and experimental validation of a docking strategy for the generation of kinase-targeted libraries” (J Med Chem, 2008).
